Results: the EternaBench riboswitch data

Tested on: MS2 coat protein
Experiment: apparent Kd, MS2 coat protein; higher = weaker binding; RNA-MaP array; tryptophan 2.4 mM where present
Summary of the method: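 Apparent Kd: the median of filtered binding-curve fits from single clusters. Designs were transcribed on Illumina sequencing-chip clusters by stalled E. coli RNA polymerase and titrated with SNAP-549-labelled MS2 coat protein from 0.7 or 1.5 nM, doubling to 3 µM, in 100 mM Tris-HCl pH 7.5, 80 mM KCl, 4 mM MgCl2, BSA, DTT, yeast tRNA and Tween-20. Each series ran without and then with constant ligand, and green signal was normalised to red-channel RNA signal and control-cluster median Fmax.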

[1] = designed as: OFF switch for tryptophan, no ligand
[2] = ligand present: tryptophan, designed as: OFF switch for tryptophan
[3] = designed as: ON switch for tryptophan, no ligand
[4] = ligand present: tryptophan, designed as: ON switch for tryptophan

Row | Sequence | apparent Kd [1] | apparent Kd [2] | apparent Kd [3] | apparent Kd [4]
1 | GUGUACAUGAGGAUCACCCAUGUCGAGUUACGAGGACCGGUACGGCCGCCACUCGGCGGCUCGACACGGAUAGCGAUGCGUUGCU | 0.0436 µM | 0.11 µM | – | –
2 | UGUGUAAUUGUCUGGUAGAUUUAUUUUUUUCGAGGACCGGUACGGCCGCCACUCGUUAUUUACAUGAGGAUCACCCAUGUUAGCU | 0.0129 µM | 0.0129 µM | – | –
3 | CAUGUGAAAAUAAGAAGAAGAAGAAUAAAUCGAGGACCGGUACGGCCGCCACUCGUCGAAUCACAUGAGGAUCACCCAUGUAGCC | 0.0651 µM | 0.0509 µM | – | –
4 | UUCUUUAAGUCGGCCGCCACUGAAACAUGAGGAUCACCCAUGUAAAUUUGGGAGUAGUUAUAUUACAGGACCGGGACUAUAGUAA | 0.0415 µM | 0.083 µM | – | –
5 | GGCACAUAGUCGGCCGCCACUAGUGGGAAAUGGGAGAACAUGAGGAUCACCCAUGUAGCGUAGCCUAGGACCGGGACUAUGUGCC | 0.16 µM | 0.156 µM | – | –
6 | UUAUAAGUACCGGUCCUCAGAUCCUCAUGACGAGGACCGGUACGGCCGCCACUCGAAACAUGAGGAUCACCCAUGUAAUAACACU | 0.0231 µM | 0.0199 µM | – | –
7 | CUCAUCCACGCGGCCGCCACUAUAUUGUGGUGUGAAUGUGACGUAUUACAUGAGGAUCACCCAUGUAGGACCGGGCGUGGAUGAG | 0.0754 µM | 0.168 µM | – | –
8 | UGUCAGCGAAAGUUGACAUGUUGAACCGGUCGAGGACCGGUACGGCCGCCACUCGAUCUCUCGUACAUGAGGAUCACCCAUGUCG | – | – | 0.0115 µM | 0.0107 µM
9 | AACGAGUGGCGGCCAUUGGGUGAUCCUCUACGAGGACCGGUACGGCCGCCACUCGAUAACAUGAGGAUCACCCAUGUGCCGAUAA | 0.124 µM | 0.133 µM | – | –
10 | AAGCGGGCGACGGCCGCCACUUGCCUGUAAUUAGAGAAGGCACAUGAGGAUCACCCAUGUCCCGCAAGGACCGGGUUGCCUCACU | – | – | 0.417 µM | 0.0845 µM
11 | ACCGAAAGCUCACAUGAGGAUCACCCAUGUCGAGGACCGGUACGGCCGCCACUCGGCAAAUAUAAGGGUGGACGCGUCUCUGCGU | 0.039 µM | 0.0798 µM | – | –
12 | GGUUACUCUACGGCCGCCACUGUAAAGUAAAGAUACCUGUACAUGACAUGAGGAUCACCCAUGUACAGGACCGGGUAGUGUAACC | – | – | 0.545 µM | 0.232 µM
13 | AGUUCCAGGUCGGCCGCCACUGGCGUGGCCGGUCCUCGGACUUACAUGAGGAUCACCCAUGUGAACAGGACCGGGACCGCAUGGG | 0.0369 µM | 0.0287 µM | – | –
14 | CCAUCUACAUCGGCCGCCACUGAACCAAGGAGACAUGAGGAUCACCCAUGUAUGGGAAACCAUCAUAGGACCGGGAUGAUCUACC | – | – | 0.113 µM | 0.122 µM
15 | AAAAUAAAAUAAAAGGUGGAAAUAAGGCGGCGAGGACCGGUACGGCCGCCACUCGCGUACAUGAGGAUCACCCAUGUCUGAAAAU | – | – | 0.0224 µM | 0.0274 µM
16 | AACAUGAGGAUCACCCAUGUCCCAUGUGAACGAGGACCGGUACGGCCGCCACUCGACCGAGGCGGCACAUGAGGAUCACCCACAU | – | – | 0.234 µM | 0.608 µM
17 | AGCAACAAGUCGGCCGCCACUCAUUUAACAUGAGGAUCACCCAUGUGAAUAACAUGAUUGUAAUAGAGGACCGGGACAGUUGCAU | – | – | 0.0625 µM | 0.031 µM
18 | GCUAGGUCUACGGCCGCCACUAGACAUGGGUAAGACAUGAGGAUCACCCAUGUACUACGAGUGCAUAGGACCGGGUAGACCUAGC | – | – | 0.326 µM | 0.0535 µM

Row | Sequence | apparent Kd [1] | apparent Kd [2] | apparent Kd [3] | apparent Kd [4]
19 | GUUGGACUUUCGGCCGCCACUGAGAGAGUCAUGUGAACAUGAGGAUCACCCAUGUAAUAUAUAUACAGGACCGGGAGGGUUGUAA | 0.0133 µM | 0.0099 µM | – | –
20 | AACAUGAGGAUCACCCAUGUCCCAUGUGAACGAGGACCGGUACGGCCGCCACUCGAAUGAGGCGGCACAUGAGGAUCACCCACAU | – | – | 0.131 µM | 0.196 µM
21 | AGCCACUCGAGUGAUCCUCACGAGUGGCUACGAGGACCGGUACGGCCGCCACUCGAAUUAACAUGAGGAUCACCCAUGUAAUCUA | – | – | 0.081 µM | 0.0537 µM
22 | AACAUGAGGAUCACCCAUGUACCUUUCGAUCGAGGACCGGUACGGCCGCCACUCGAAAACAUGAGGAUCACCCAUGUUCAACAGG | – | – | 0.145 µM | 0.0874 µM
23 | AUUCAUGGAAACAUGACAUACAUAUCCGGUCGAGGACCGGUACGGCCGCCACUCGUUUGGAGGCACAUGAGGAUCACCCAUGUUA | – | – | 0.0239 µM | 0.0259 µM
24 | ACGUUUUAGUCGGCCGCCACUGUUUUCAUGUUCAACAUGAGGAUCACCCAUGUACCUUUUUUUAUCAGGACCGGGACGUAAUAGA | – | – | 0.0685 µM | 0.0274 µM
25 | CACAGUGCGAAAUUGAAACCGCACGAUCCUCGAGGACCGGUACGGCCGCCACUCGCGCGGGUCGUACAUGAGGAUCACCCAUGUC | – | – | 0.262 µM | 0.371 µM
26 | AAACAUGAGGAUCACCCAUGUAUGUUAUUACGAGGACCGGUACGGCCGCCACUCGAUAGAGUAGAAGUAAAUUGUAAUUCAUGUU | 0.0143 µM | 0.0159 µM | – | –
27 | UUCGUUGGCGAUCUGGGUUUACCAGAUCGGCGAGGACCGGUACGGCCGCCACUCGUGUUUUCUUUACAUGAGGAUCACCCAUGUU | – | – | 0.0192 µM | 0.0152 µM
28 | AGCACGGUGAUGGUAGCCGGACGAUAAGUACGAGGACCGGUACGGCCGCCACUCGAAGUCCUACGACAUGAGGAUCACCCAUGUA | – | – | 0.0332 µM | 0.0379 µM
29 | GCUACAUGAGGAUCACCCAUGUAUGCGAGCCGAGGACCGGUACGGCCGCCACUCGCUUAACAUGAGGAUCACCCAUGUUGCUCGG | – | – | 0.0409 µM | 0.0437 µM
30 | AGGUACAGCAGGUGAUUCUGGCUGUACCAACGAGGACCGGUACGGCCGCCACUCGAAUAAACAUGAGGAUCACCCAUGUACAAAU | – | – | 0.0246 µM | 0.0216 µM
31 | CGUAUUGGAAACAGUACGAGUGAUCCGGUCCGAGGACCGGUACGGCCGCCACUCGAAAUUAAUAAACAUGAGGAUCACCCAUGUA | 0.0178 µM | 0.0268 µM | – | –
32 | UAUCGUCAGACGGCCGCCACUAGUACAUGAGGAUCACCCAUGUAGGUCCUAGAUUCCUCAUGAUCUAGGACCGGGUCUGACGAAU | 0.039 µM | 0.023 µM | – | –
33 | ACGUGGAAAAUUUGUGGUGCUGCCUCAGGCCGAGGACCGGUACGGCCGCCACUCGUACAUGAGGAUCACCCAUGUCGAGUCACUG | 0.0254 µM | 0.0222 µM | – | –
34 | ACGGAUCGGAAACGAUCCGCGGCGCGGGUGCGAGGACCGGUACGGCCGCCACUCGGGUAACAUGAGGAUCACCCAUGUCCGAUUU | 0.101 µM | 0.304 µM | – | –
35 | CCGGCCAAUUAGAAAUUAAUUGGCCGGAAACGAGGACCGGUACGGCCGCCACUCGUGGCGGGAGAAACAUGAGGAUCACCCAUGU | 0.04 µM | 0.026 µM | – | –
